Source: ChEMBL document CHEMBL1129661, “The chemistry of Pseudomonic acid. 15. Synthesis and antibacterial activity of a series of 5-alkyl, 5-alkenyl, and 5-heterosubstituted oxazoles” (1996)
Values after ≈ are worked out from the molar mass of the structure shown.

Columns and labels:
Streptococcus pyogenes [1] = assay: Minimal inhibitory concentration against Streptococcus pyogenes CN10; format: functional
Method in brief: (§1)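 Agar dilution method. Each plate was spot-inoculated with 1 µL spots, about 10^6 CFU per spot. Plates were incubated 18-24 h at 37 °C.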

Haemophilus influenzae [2] = assay: Minimal inhibitory concentration against Haemophilus influenzae Q1; format: functional; method in brief: as §1
Moraxella catarrhalis [3] = assay: Minimal inhibitory concentration of compound against Moraxella catarrhalis 1502; format: functional; method in brief: as §1
Staphylococcus aureus [4] = assay: Minimal inhibitory concentration against Staphylococcus aureus Oxford NCTC 6571; format: functional; method in brief: as §1
Streptococcus pneumoniae [5] = assay: Minimal inhibitory concentration against Streptococcus pneumoniae PU7; format: functional; method in brief: as §1
Haemophilus influenzae [6] = assay: Minimal inhibitory concentration against Haemophilus influenzae H128; format: functional; method in brief: as §1
Streptococcus pneumoniae [7] = assay: Minimal inhibitory concentration of compound against Streptococcus pneumoniae 1629; format: functional; method in brief: as §1
Staphylococcus aureus [8] = assay: Minimal inhibitory concentration of compound against Staphylococcus aureus Russell; format: functional; method in brief: as §1
Haemophilus influenzae [9] = assay: Minimal inhibitory concentration against Haemophilus influenzae WY21; format: functional; method in brief: as §1
Moraxella catarrhalis [10] = assay: Minimal inhibitory concentration of compound against Moraxella catarrhalis H; format: functional; method in brief: as §1
Streptococcus pyogenes [11] = assay: Minimal inhibitory concentration of compound against Streptococcus pyogenes BCA; format: functional; method in brief: as §1
Moraxella catarrhalis [12] = assay: Minimal inhibitory concentration of compound against Moraxella catarrhalis 1502; No bacterial growth; format: functional, organism-based; method in brief: as §1
Streptococcus pneumoniae [13] = assay: Minimal inhibitory concentration of compound against Streptococcus pneumoniae PU7; No bacterial growth; format: functional, organism-based; method in brief: as §1

MIC (Streptococcus pyogenes [1]) [µg/mL] | MIC (Haemophilus influenzae [2]) [µg/mL] | MIC (Moraxella catarrhalis [3]) [µg/mL] | MIC (Staphylococcus aureus [4]) [µg/mL] | MIC (Streptococcus pneumoniae [5]) [µg/mL] | MIC (Haemophilus influenzae [6]) [µg/mL] | MIC (Streptococcus pneumoniae [7]) [µg/mL] | MIC (Staphylococcus aureus [8]) [µg/mL] | MIC (Haemophilus influenzae [9]) [µg/mL] | MIC (Moraxella catarrhalis [10]) [µg/mL] | MIC (Streptococcus pyogenes [11]) [µg/mL] | MIC (Moraxella catarrhalis [12]) | MIC (Streptococcus pneumoniae [13]) | SMILES
2 (≈ 4.86 µM) | 0.5 (≈ 1.22 µM) | 4 (≈ 9.72 µM) | 2 (≈ 4.86 µM) | 2 (≈ 4.86 µM) |  |  |  |  |  |  |  |  | CCOc1cnc(/C=C(\C)C[C@@H]2OC[C@H](C[C@@H]3O[C@H]3[C@@H](C)[C@H](C)O)[C@@H](O)[C@H]2O)o1
> 128 | 128 (≈ 281 µM) | > 128 | > 128 | > 128 |  |  |  |  |  |  |  |  | COC(=O)c1nc(/C=C(\C)C[C@@H]2OC[C@H](C[C@@H]3O[C@H]3[C@@H](C)[C@H](C)O)[C@@H](O)[C@H]2O)oc1OC
1 (≈ 2.06 µM) | 1 (≈ 2.06 µM) | 0.5 (≈ 1.03 µM) | 1 (≈ 2.06 µM) | 4 (≈ 8.24 µM) |  |  |  |  |  |  |  |  | C/C(=C\c1ncc(C2SCCCS2)o1)C[C@@H]1OC[C@H](C[C@@H]2O[C@H]2[C@@H](C)[C@H](C)O)[C@@H](O)[C@H]1O
16 (≈ 40.5 µM) | 4 (≈ 10.1 µM) | 8 (≈ 20.2 µM) | 2 (≈ 5.06 µM) | 64 (≈ 162 µM) |  |  |  |  |  |  |  |  | C/C(=C\c1ncc(C=O)o1)C[C@@H]1OC[C@H](C[C@@H]2O[C@H]2[C@@H](C)[C@H](C)O)[C@@H](O)[C@H]1O
8 (≈ 18.8 µM) | 1 (≈ 2.35 µM) | 8 (≈ 18.8 µM) | 4 (≈ 9.4 µM) | 8 (≈ 18.8 µM) |  |  |  |  |  |  |  |  | COC(=O)c1cnc(/C=C(\C)C[C@@H]2OC[C@H](C[C@@H]3O[C@H]3[C@@H](C)[C@H](C)O)[C@@H](O)[C@H]2O)o1
64 | 16 | 16 | 64 | 64 |  |  |  |  |  |  |  |  | C/C(=C\c1ncc(/C=C/C(=O)[O-])o1)C[C@@H]1OC[C@H](C[C@@H]2O[C@H]2[C@@H](C)[C@H](C)O)[C@@H](O)[C@H]1O.[Na+]
16 (≈ 33.9 µM) |  | 32 (≈ 67.7 µM) | 16 (≈ 33.9 µM) | 32 (≈ 67.7 µM) | 16 (≈ 33.9 µM) |  |  |  |  |  |  |  | C/C(=C\c1ncc(N(C)c2ccccc2)o1)C[C@@H]1OC[C@H](C[C@@H]2O[C@H]2[C@@H](C)[C@H](C)O)[C@@H](O)[C@H]1O
32 (≈ 87.1 µM) | 2 (≈ 5.44 µM) | 4 (≈ 10.9 µM) | 16 (≈ 43.5 µM) |  |  | 128 (≈ 348 µM) |  |  |  |  |  |  | C/C(=C\c1ncco1)C[C@@H]1OC[C@H](C[C@@H]2O[C@H]2[C@@H](C)[C@H](C)O)[C@@H](O)[C@H]1O
0.5 (≈ 1.18 µM) | 1 (≈ 2.36 µM) | 4 (≈ 9.44 µM) | 1 (≈ 2.36 µM) | 4 (≈ 9.44 µM) |  |  |  |  |  |  |  |  | CCCCc1cnc(/C=C(\C)C[C@@H]2OC[C@H](C[C@@H]3O[C@H]3[C@@H](C)[C@H](C)O)[C@@H](O)[C@H]2O)o1
4 (≈ 8.41 µM) | 8 (≈ 16.8 µM) | 8 (≈ 16.8 µM) |  | 32 (≈ 67.3 µM) |  |  | 16 (≈ 33.6 µM) |  |  |  |  |  | C/C(=C\c1ncc(Sc2ccccc2)o1)C[C@@H]1OC[C@H](C[C@@H]2O[C@H]2[C@@H](C)[C@H](C)O)[C@@H](O)[C@H]1O
64 |  | 32 | 32 | 64 |  |  |  | 8 |  |  |  |  | C/C(=C\c1ncc(CCCC(=O)[O-])o1)C[C@@H]1OC[C@H](C[C@@H]2O[C@H]2[C@@H](C)[C@H](C)O)[C@@H](O)[C@H]1O.[Na+]
4 (≈ 8.88 µM) | 0.5 (≈ 1.11 µM) |  | 8 (≈ 17.8 µM) | 8 (≈ 17.8 µM) |  |  |  |  | 8 (≈ 17.8 µM) |  |  |  | C/C(=C\c1ncc(N2CCCCC2)o1)C[C@@H]1OC[C@H](C[C@@H]2O[C@H]2[C@@H](C)[C@H](C)O)[C@@H](O)[C@H]1O
> 128 | 32 (≈ 70.3 µM) | 32 (≈ 70.3 µM) | > 128 | > 128 |  |  |  |  |  |  |  |  | CCOC(=O)Oc1cnc(/C=C(\C)C[C@@H]2OC[C@H](C[C@@H]3O[C@H]3[C@@H](C)[C@H](C)O)[C@@H](O)[C@H]2O)o1
0.5 (≈ 1.07 µM) |  | 2 (≈ 4.28 µM) | 1 (≈ 2.14 µM) | 4 (≈ 8.56 µM) |  |  |  | 1 (≈ 2.14 µM) |  |  |  |  | COC(=O)CCCc1cnc(/C=C(\C)C[C@@H]2OC[C@H](C[C@@H]3O[C@H]3[C@@H](C)[C@H](C)O)[C@@H](O)[C@H]2O)o1
 | 0.5 (≈ 1.11 µM) |  | 2 (≈ 4.43 µM) | 1 (≈ 2.21 µM) |  |  |  |  |  | 4 (≈ 8.86 µM) |  |  | COC(=O)/C=C/c1cnc(/C=C(\C)C[C@@H]2OC[C@H](C[C@@H]3O[C@H]3[C@@H](C)[C@H](C)O)[C@@H](O)[C@H]2O)o1
4 (≈ 8.14 µM) | 2 (≈ 4.07 µM) | 16 (≈ 32.5 µM) | 16 (≈ 32.5 µM) | 16 (≈ 32.5 µM) |  |  |  |  |  |  |  |  | C/C(=C\c1ncc([S+]([O-])c2ccccc2)o1)C[C@@H]1OC[C@H](C[C@@H]2O[C@H]2[C@@H](C)[C@H](C)O)[C@@H](O)[C@H]1O (stereo partly drawn)
16 (≈ 35.4 µM) |  | 8 (≈ 17.7 µM) | 8 (≈ 17.7 µM) | 16 (≈ 35.4 µM) |  |  |  | 0.25 (≈ 0.554 µM) |  |  |  |  | COC(=O)/C=C\c1cnc(/C=C(\C)C[C@@H]2OC[C@H](C[C@@H]3O[C@H]3[C@@H](C)[C@H](C)O)[C@@H](O)[C@H]2O)o1
4 (≈ 9.36 µM) | 1 (≈ 2.34 µM) | 8 (≈ 18.7 µM) | 8 (≈ 18.7 µM) | 8 (≈ 18.7 µM) |  |  |  |  |  |  |  |  | CCSc1cnc(/C=C(\C)C[C@@H]2OC[C@H](C[C@@H]3O[C@H]3[C@@H](C)[C@H](C)O)[C@@H](O)[C@H]2O)o1
8 (≈ 17.4 µM) |  | 16 (≈ 34.8 µM) | 8 (≈ 17.4 µM) | 16 (≈ 34.8 µM) | 8 (≈ 17.4 µM) |  |  |  |  |  |  |  | C/C(=C\c1ncc(Oc2ccccc2)o1)C[C@@H]1OC[C@H](C[C@@H]2O[C@H]2[C@@H](C)[C@H](C)O)[C@@H](O)[C@H]1O
1 | 4 | 8 | 4 | 4 |  |  |  |  |  |  |  |  | C/C(=C\c1ncc(CCCCCCCCC(=O)[O-])o1)C[C@@H]1OC[C@H](C[C@@H]2O[C@H]2[C@@H](C)[C@H](C)O)[C@@H](O)[C@H]1O.[Na+]
8 (≈ 18 µM) | 0.13 (≈ 0.293 µM) |  | 8 (≈ 18 µM) | 4 (≈ 9.02 µM) |  |  |  |  | 16 (≈ 36.1 µM) |  |  |  | CC[S+]([O-])c1cnc(/C=C(\C)C[C@@H]2OC[C@H](C[C@@H]3O[C@H]3[C@@H](C)[C@H](C)O)[C@@H](O)[C@H]2O)o1 (stereo partly drawn)
> 128 | > 128 | > 128 | > 128 | > 128 |  |  |  |  |  |  |  |  | C/C(=C\c1ncc(C(=O)[O-])o1)C[C@@H]1OC[C@H](C[C@@H]2O[C@H]2[C@@H](C)[C@H](C)O)[C@@H](O)[C@H]1O.[Na+]
4 (≈ 7.44 µM) | 4 (≈ 7.44 µM) | 64 (≈ 119 µM) | 4 (≈ 7.44 µM) | 8 (≈ 14.9 µM) |  |  |  |  |  |  |  |  | COC(=O)CCCCCCCCc1cnc(/C=C(\C)C[C@@H]2OC[C@H](C[C@@H]3O[C@H]3[C@@H](C)[C@H](C)O)[C@@H](O)[C@H]2O)o1
 | 2 (≈ 5.06 µM) | 16 (≈ 40.5 µM) | 2 (≈ 5.06 µM) | 16 (≈ 40.5 µM) |  |  |  |  |  |  |  |  | CCc1cnc(/C=C(\C)C[C@@H]2OC[C@H](C[C@@H]3O[C@H]3[C@@H](C)[C@H](C)O)[C@@H](O)[C@H]2O)o1
128 (≈ 252 µM) | 2 (≈ 3.93 µM) |  | 16 (≈ 31.5 µM) | 32 (≈ 62.9 µM) |  |  |  |  |  |  | No growth |  | COC(=O)c1nc(/C=C(\C)C[C@@H]2OC[C@H](C[C@@H]3O[C@H]3[C@@H](C)[C@H](C)O)[C@@H](O)[C@H]2O)oc1N1CCCCC1
32 (≈ 80.5 µM) | 2 (≈ 5.03 µM) | 8 (≈ 20.1 µM) | 32 (≈ 80.5 µM) |  |  |  |  |  |  |  |  | No growth | C/C(=C\c1ncc(CO)o1)C[C@@H]1OC[C@H](C[C@@H]2O[C@H]2[C@@H](C)[C@H](C)O)[C@@H](O)[C@H]1O

SMILES | MIC (Streptococcus pyogenes [1]) [µg/mL] | MIC (Haemophilus influenzae [2]) [µg/mL] | MIC (Moraxella catarrhalis [3]) [µg/mL] | MIC (Staphylococcus aureus [4]) [µg/mL] | MIC (Streptococcus pneumoniae [5]) [µg/mL] | MIC (Haemophilus influenzae [6]) [µg/mL] | MIC (Streptococcus pneumoniae [7]) [µg/mL] | MIC (Staphylococcus aureus [8]) [µg/mL] | MIC (Haemophilus influenzae [9]) [µg/mL] | MIC (Moraxella catarrhalis [10]) [µg/mL] | MIC (Streptococcus pyogenes [11]) [µg/mL] | MIC (Moraxella catarrhalis [12]) | MIC (Streptococcus pneumoniae [13])
C/C(=C\C(=O)OCCCCCCCCC(=O)O)C[C@@H]1OC[C@H](C[C@@H]2O[C@H]2[C@@H](C)[C@H](C)O)[C@@H](O)[C@H]1O [MUPIROCIN] | 0.13 (≈ 0.26 µM) | 0.03 (≈ 0.0599 µM) | 0.25 (≈ 0.499 µM) | 0.25 (≈ 0.499 µM) | 0.25 (≈ 0.499 µM) |  |  |  |  |  |  |  | 
